ChEMBL document CHEMBL5107962, “Covalent sortase A inhibitor ML346 prevents Staphylococcus aureus infection of Galleria mellonella” (RSC Med Chem, 2022)
Activity calls are given as the source filed them. The rule behind the calls is not given here.

Experiments:
Streptococcus pyogenes = test: Irreversible inhibition of recombinant Streptococcus pyogenes sortase A deltaN81 expressed in Escherichia coli BL21(DE3) cells using Abz-LPATG-Dnp as substrate assessed as Kinact/Ki ratio preincubated for 60 mins followed by substrate addition and measured every 1 min for 15 mins by fluorescence intensity based assay; details: time 75.0 min
In short: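 Variable inhibitor concentrations incubated with SaSrtAΔN24 or SpSrtAΔN81 for different times, followed by FRET enzyme kinetics with Abz-LPATG-Dnp. kobs fitted as kinact × [I]/(KI + [I]) to give kinact and KI.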

[1] = Irreversible inhibition of recombinant Streptococcus pyogenes sortase A deltaN81 expressed in Escherichia coli BL21(DE3) cells using Abz-LPATG-Dnp as substrate preincubated for 60 mins followed by substrate addition and measured every 1 min for 15 mins by FRET-based assay
[2] = Selectivity ratio of Ki for irreversible inhibition of recombinant Staphylococcus aureus sortase A deltaN24 expressed in Escherichia coli BL21(DE3) cells to Ki for irreversible inhibition of recombinant Streptococcus pyogenes sortase A deltaN81 expressed in Escherichia coli BL21(DE3) cells
Staphylococcus aureus [3] = test: Anti-virulence activity against Staphylococcus aureus USA300 assessed as decrease in cell-wall anchored SpA level at 25 to 200 uM by FITC-labelled human IgG based […]; assay type: functional, organism-based; details: dose 25-200 µM
In short: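 S. aureus grown in TSB (1:1000 dilution) with inhibitor until A600 1.0. Washed cells incubated with FITC-labelled human IgG in PBS for 30 min at room temperature in the dark, rinsed, and read by fluorescence. Three technical replicates, three independent experiments. Mean ± SEM, unpaired two-tailed Student's t test (n = 3).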

Staphylococcus aureus [4] = test: Irreversible inhibition of recombinant Staphylococcus aureus sortase A deltaN24 C184A mutant expressed in Escherichia coli BL21(DE3) cells assessed as thermal stabilization by measuring change in melting temperature incubated for 15 mins by Nano DSF assay
In short: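 40 µg SaSrtAΔN24 (wild type or C184A) in 100 µL 50 mM Tris-HCl pH 9.0, 150 mM NaCl, 5 mM CaCl2 incubated with compound for 15 min at room temperature, then centrifuged. Label-free nanoDSF read at 330/350 nm while ramping 30–90 °C at 2 °C per min. Tm taken from the first derivative of the ratio.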

Cathepsin B = Cathepsin B (Homo sapiens, UniProt P07858); test: Inhibition of cathepsin B (unknown origin) using Cbz-Phe-Arg-AMC as substrate at 20 uM preincubated for 5 mins followed by substrate addition and measured after 10 mins by fluorometric assay; details: time 15.0 min
In short: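 Cbz-Phe-Arg-AMC added (40 µM for B, 80 µM for L) and fluorescence read at ex 380/em 460 nm over 10 min. E64 at 6.25 nM as control. Triplicates, two experiments.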

## COc1ccc(/C=C/C=C2C(=O)NC(=O)NC2=O)cc1
Streptococcus pyogenes
  Ratio: 0.064 µM⁻¹ min⁻¹
[1]
  IC50: 700 nM
[2]
  Ratio: 4
Staphylococcus aureus [3]
  Activity: Active
Staphylococcus aureus [4]
  ΔTm: -0.1 °C
Cathepsin B
  inhibition: Active
